# According to ChEMBL document CHEMBL2311407, “Design and synthesis of diazatricyclodecane agonists of the G-protein-coupled receptor 119” (J Med Chem, 2013):
# Experiments:
# [1] = Thermodynamic solubility of the compound in PBS at pH 1.2; assay type: physicochemical; settings: read-out: Therm_solubility
# [2] = Apparent permeability in MDCK2 cells; assay type: ADME, cell-based, Canis lupus familiaris, MDCK-II; settings: dog, MDCK
# [3] = Apparent intrinsic clearance in human liver microsomes; assay type: ADME, Microsome; settings: read-out: CLH(app)
# [4] = Fraction unbound in Beagle dog plasma; assay type: ADME, cell-free, Canis lupus familiaris
# [5] = Fraction unbound in Sprague-Dawley rat plasma; assay type: ADME, cell-free
# [6] = Oral bioavailability in Beagle dog at 100 mg/kg administered as spray dried dispersion; assay type: ADME, organism-based, Canis lupus familiaris; settings: in vivo
# Outline: (§1)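 Oral gavage in male beagle dogs at 10, 30 or 100 mg/kg, 5 mL/kg, as 25% spray dried dispersion in 20 mM Tris buffer in 0.5% methylcellulose and 0.5% HPMCAS-HF, pH 7.4. Plasma concentrations are total drug. Values are the mean of two animals. F is based on 1 mg/kg iv dog data.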
# [7] = Tmax in Beagle dog at 100 mg/kg, po administered as spray dried dispersion; assay type: ADME, organism-based, Canis lupus familiaris; set-up: dose 100 mg/kg, route oral; settings: in vivo; outline: as §1
# [8] = Cmax in Beagle dog at 100 mg/kg, po administered as spray dried dispersion; assay type: ADME, organism-based, Canis lupus familiaris; set-up: dose 100 mg/kg, route oral; settings: in vivo; outline: as §1
# [9] = AUC in Beagle dog at 100 mg/kg, po administered as spray dried dispersion; assay type: ADME, organism-based, Canis lupus familiaris; set-up: dose 100 mg/kg, route oral; settings: plasma; outline: as §1
# [10] = Oral bioavailability in Beagle dog at 30 mg/kg administered as spray dried dispersion; assay type: ADME, organism-based, Canis lupus familiaris; settings: in vivo; outline: as §1
# [11] = Tmax in Beagle dog at 30 mg/kg, po administered as spray dried dispersion; assay type: ADME, organism-based, Canis lupus familiaris; set-up: dose 30 mg/kg, route oral; settings: in vivo; outline: as §1
# [12] = Cmax in Beagle dog at 30 mg/kg, po administered as spray dried dispersion; assay type: ADME, organism-based, Canis lupus familiaris; set-up: dose 30 mg/kg, route oral; settings: in vivo; outline: as §1
# [13] = AUC in Beagle dog at 30 mg/kg, po administered as spray dried dispersion; assay type: ADME, organism-based, Canis lupus familiaris; set-up: dose 30 mg/kg, route oral; settings: plasma; outline: as §1
# [14] = Oral bioavailability in Beagle dog at 10 mg/kg administered as spray dried dispersion; assay type: ADME, organism-based, Canis lupus familiaris; settings: in vivo; outline: as §1
# [15] = Tmax in Beagle dog at 10 mg/kg, po administered as spray dried dispersion; assay type: ADME, organism-based, Canis lupus familiaris; set-up: dose 10 mg/kg, route oral; settings: in vivo; outline: as §1
# [16] = Cmax in Beagle dog at 10 mg/kg, po administered as spray dried dispersion; assay type: ADME, organism-based, Canis lupus familiaris; set-up: dose 10 mg/kg, route oral; settings: in vivo; outline: as §1
# [17] = AUC in Beagle dog at 10 mg/kg, po administered as spray dried dispersion; assay type: ADME, organism-based, Canis lupus familiaris; set-up: dose 10 mg/kg, route oral; settings: plasma; outline: as §1
# [18] = Oral bioavailability in Beagle dog at 3 mg/kg administered as spray dried dispersion; assay type: ADME, organism-based, Canis lupus familiaris; settings: in vivo
# Outline: (§2)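 Male beagle dogs were dosed po at 3 mg/kg, 0.6 mL/kg, as 25% spray dried dispersion in 20 mM Tris buffer with 0.5% methylcellulose + 0.5% HPMCAS-HF, pH 7.4. Plasma concentrations are total drug. Values are the mean of two animals. F is calculated against 1 mg/kg iv dog data.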
# [19] = Tmax in Beagle dog at 3 mg/kg, po administered as spray dried dispersion; assay type: ADME, organism-based, Canis lupus familiaris; set-up: dose 3 mg/kg, route oral; settings: in vivo; outline: as §2
# [20] = Cmax in Beagle dog at 3 mg/kg, po administered as spray dried dispersion; assay type: ADME, organism-based, Canis lupus familiaris; set-up: dose 3 mg/kg, route oral; settings: in vivo; outline: as §2
# [21] = Half life in Beagle dog at 3 mg/kg, po administered as spray dried dispersion; assay type: ADME, organism-based, Canis lupus familiaris; set-up: dose 3 mg/kg, route oral; settings: in vivo; outline: as §2
# [22] = AUC in Beagle dog at 3 mg/kg, po administered as spray dried dispersion; assay type: ADME, organism-based, Canis lupus familiaris; set-up: dose 3 mg/kg, route oral; settings: plasma; outline: as §2
# [23] = Cmax in Beagle dog at 1 mg/kg, iv; assay type: ADME, organism-based, Canis lupus familiaris; set-up: dose 1 mg/kg, route intravenous; settings: in vivo
# Outline: (§3)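 Male beagle dogs received 1 mg/kg iv at 2 mL/kg in 5% dimethylacetamide/75% PEG200/20% (30% SBE-CD). Plasma concentrations are total drug. Values are the mean of two animals.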
# [24] = Volume of distribution at steady state in Beagle dog at 1 mg/kg, iv; assay type: ADME, organism-based, Canis lupus familiaris; set-up: dose 1 mg/kg, route intravenous; settings: in vivo, read-out: Vdss
# Outline: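 Male beagle dogs received 1 mg/kg iv at 2 mL/kg in 5% DMA/75% PEG200/20% (30% SBE-CD). Plasma concentrations are reported as total drug. Parameters are means from two animals.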
# [25] = Clearance in Beagle dog at 1 mg/kg, iv; assay type: ADME, organism-based, Canis lupus familiaris; set-up: dose 1 mg/kg, route intravenous; settings: in vivo; outline: as §3
# [26] = Half life in Beagle dog at 1 mg/kg, iv; assay type: ADME, organism-based, Canis lupus familiaris; set-up: dose 1 mg/kg, route intravenous; settings: in vivo; outline: as §3
smiles,measurement,setting,value
Cc1c(Oc2ccc(-n3cnnn3)cc2F)ncnc1N1C2CC3CC1CC(C2)N3C(=O)OC1(C)CC1,solubility thermodynamic,[1],4.8 µg/mL
same,Papp,[2],3.5 ×10⁻⁶ cm/s
same,CLint scaled,[3],< 9.5 mL/min/kg
same,fraction unbound,[4],0.014
same,fraction unbound,[5],0.01
same,bioavailability,[6],32%
same,Tmax,[7],1.5 h
same,Cmax,[8],6030 ng/mL
same,AUC,[9],151000 ng·h/mL
same,bioavailability,[10],54%
same,Tmax,[11],1 h
same,Cmax,[12],3750 ng/mL
same,AUC,[13],76800 ng·h/mL
same,bioavailability,[14],87%
same,Tmax,[15],1 h
same,Cmax,[16],1950 ng/mL
same,AUC,[17],41000 ng·h/mL
same,bioavailability,[18],60%
same,Tmax,[19],1 h
same,Cmax,[20],812 ng/mL
same,half-life,[21],20 h
same,AUC,[22],8580 ng·h/mL
same,Cmax,[23],515 ng/mL
same,Vd,[24],3.7 L/kg
same,clearance,[25],1.74 mL/min/kg
same,half-life,[26],26.8 h
